Measured values reported in ChEMBL document CHEMBL4680118, “Cerpegin-derived furo[3,4-c]pyridine-3,4(1H,5H)-diones enhance cellular response to interferons by de novo pyrimidine biosynthesis inhibition” (Eur J Med Chem, 2020).
Activity calls are given as the source filed them. The calls are words filed in the database; no cut-off is given here.

Assays:
[1] = target: T1, Dihydroorotate dehydrogenase (quinone), mitochondrial (Homo sapiens, UniProt Q02127); assay: Inhibition of DHODH in human HEK-293 cells transfected with ISRE-luciferase reporter gene assessed as increase in IFN-alpha mediated cellular response at 80 uM in presence of uridine measured after 24 hrs by luciferase reporter gene assay; format: cell-based; conditions: HEK293
T1 sequence (Q02127 whole entry): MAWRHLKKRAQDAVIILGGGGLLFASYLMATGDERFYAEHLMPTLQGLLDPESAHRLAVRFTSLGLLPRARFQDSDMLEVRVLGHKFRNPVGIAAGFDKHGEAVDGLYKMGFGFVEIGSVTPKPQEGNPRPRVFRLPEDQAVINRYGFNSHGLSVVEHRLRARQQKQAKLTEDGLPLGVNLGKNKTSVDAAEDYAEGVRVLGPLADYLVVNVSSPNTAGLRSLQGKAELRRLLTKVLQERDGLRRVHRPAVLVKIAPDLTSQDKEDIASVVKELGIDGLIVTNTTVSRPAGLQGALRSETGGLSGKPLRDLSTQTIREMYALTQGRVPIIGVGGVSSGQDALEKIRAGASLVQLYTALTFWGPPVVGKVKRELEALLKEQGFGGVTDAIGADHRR
Summary of the method: (§1)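 ISRE-Luc HEK-293 cells exposed to increasing IFN-α concentrations with DMSO or compound (80 µM), supplemented with uridine (125 µM) or with 3 mM orotate or DHO. Reporter luciferase read after 24 h, normalized to DMSO + IFN-α 250 IU/ml. Means ± SD of three independent experiments; two-way ANOVA.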

[2] = target: T1, Dihydroorotate dehydrogenase (quinone), mitochondrial; assay: Inhibition of DHODH in human HEK-293 cells transfected with ISRE-luciferase reporter gene assessed as increase in IFN-alpha mediated cellular response at 80 uM in presence of DHO measured after 24 hrs by luciferase reporter gene assay; format: cell-based; conditions: HEK293; summary of the method: as §1
[3] = target: T1, Dihydroorotate dehydrogenase (quinone), mitochondrial; assay: Inhibition of DHODH in human HEK293 cells transfected with ISRE-luciferase reporter gene assessed as increase in 60 IU/ml IFN-alpha stimulated IFIT3 mRNA expression at 80 uM measured after 16 hrs by RT-qPCR analysis relative to control; format: cell-based
Summary of the method: (§2)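 ISRE-Luc HEK cells co-treated with increasing IFN-α concentrations and DMSO or compound (80 µM) for 16 h. Total RNA extracted from 2×10^5 cells with DNase step; qPCR 35 cycles. CT values normalized to RPL13A and unstimulated controls (2^-ΔΔCT), expressed as fold change versus DMSO alone. Three independent experiments; two-way ANOVA with Bonferroni.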

[4] = target: T1, Dihydroorotate dehydrogenase (quinone), mitochondrial; assay: Inhibition of DHODH in human HEK293 cells transfected with ISRE-luciferase reporter gene assessed as increase in 250 IU/ml IFN-alpha stimulated IFIT3 mRNA expression at 80 uM measured after 16 hrs by RT-qPCR analysis relative to control; format: cell-based; summary of the method: as §2
[5] = target: T1, Dihydroorotate dehydrogenase (quinone), mitochondrial; assay: Inhibition of DHODH in human HEK293 cells transfected with ISRE-luciferase reporter gene assessed as increase in 30 IU/ml IFN-alpha stimulated ISG15 mRNA expression at 80 uM measured after 16 hrs by RT-qPCR analysis relative to control; format: cell-based; summary of the method: as §2
[6] = target: T1, Dihydroorotate dehydrogenase (quinone), mitochondrial; assay: Inhibition of DHODH in human HEK293 cells transfected with ISRE-luciferase reporter gene assessed as increase in 60 IU/ml IFN-alpha stimulated ISG15 mRNA expression at 80 uM measured after 16 hrs by RT-qPCR analysis relative to control; format: cell-based
Summary of the method: (§3)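 HEK-293 ISRE-Luc cells (DMEM, 10% FCS, 37°C, 5% CO2) were given increasing IFN-α doses together with DMSO or compound at 80 μM, then harvested at 16 h. RNA was extracted from 2×10^5 cells with DNase treatment. Transcripts were run by qPCR for 35 cycles and normalized to RPL13A and to unstimulated controls by 2^-ΔΔCT. Values are fold change versus DMSO; three independent experiments; two-way ANOVA with Bonferroni.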

[7] = target: T1, Dihydroorotate dehydrogenase (quinone), mitochondrial; assay: Inhibition of DHODH in human HEK293 cells transfected with ISRE-luciferase reporter gene assessed as increase in 60 IU/ml IFN-alpha stimulated IFIT1 mRNA expression at 80 uM measured after 16 hrs by RT-qPCR analysis relative to control; format: cell-based; summary of the method: as §2
[8] = target: T1, Dihydroorotate dehydrogenase (quinone), mitochondrial; assay: Inhibition of DHODH in human HEK293 cells transfected with ISRE-luciferase reporter gene assessed as increase in 30 IU/ml IFN-alpha stimulated IFIT2 mRNA expression at 80 uM measured after 16 hrs by RT-qPCR analysis relative to control; format: cell-based; summary of the method: as §2
[9] = target: T1, Dihydroorotate dehydrogenase (quinone), mitochondrial; assay: Inhibition of DHODH in human HEK293 cells transfected with ISRE-luciferase reporter gene assessed as increase in 250 IU/ml IFN-alpha stimulated IFIT2 mRNA expression at 80 uM measured after 16 hrs by RT-qPCR analysis relative to control; format: cell-based; summary of the method: as §2
[10] = target: T1, Dihydroorotate dehydrogenase (quinone), mitochondrial; assay: Inhibition of DHODH in human HEK293 cells transfected with ISRE-luciferase reporter gene assessed as increase in 125 IU/ml IFN-alpha stimulated […] mRNA expression at 80 uM measured after 16 hrs by RT-qPCR analysis relative to control; format: cell-based; summary of the method: as §2
[11] = target: T1, Dihydroorotate dehydrogenase (quinone), mitochondrial; assay: Inhibition of DHODH in human HEK293 cells transfected with ISRE-luciferase reporter gene assessed as increase in 250 IU/ml IFN-alpha stimulated […] mRNA expression at 80 uM measured after 16 hrs by RT-qPCR analysis relative to control; format: cell-based; summary of the method: as §2
[12] = target: T1, Dihydroorotate dehydrogenase (quinone), mitochondrial; assay: Inhibition of DHODH in human HEK293 cells transfected with ISRE-luciferase reporter gene assessed as increase in 30 IU/ml IFN-alpha stimulated IFITM3 mRNA expression at 80 uM measured after 16 hrs by RT-qPCR analysis relative to control; format: cell-based; summary of the method: as §2
[13] = target: T1, Dihydroorotate dehydrogenase (quinone), mitochondrial; assay: Inhibition of DHODH in human HEK293 cells transfected with ISRE-luciferase reporter gene assessed as increase in 125 IU/ml IFN-alpha stimulated IFITM3 mRNA expression at 80 uM measured after 16 hrs by RT-qPCR analysis relative to control; format: cell-based; summary of the method: as §2
[14] = target: T1, Dihydroorotate dehydrogenase (quinone), mitochondrial; assay: Inhibition of DHODH in human HEK293 cells transfected with ISRE-luciferase reporter gene assessed as increase in 30 IU/ml IFN-alpha stimulated DDX58 mRNA expression at 80 uM measured after 16 hrs by RT-qPCR analysis relative to control; format: cell-based; summary of the method: as §2
[15] = target: T1, Dihydroorotate dehydrogenase (quinone), mitochondrial; assay: Inhibition of DHODH in human HEK293 cells transfected with ISRE-luciferase reporter gene assessed as increase in 30 IU/ml IFN-alpha stimulated MX2 mRNA expression at 80 uM measured after 16 hrs by RT-qPCR analysis relative to control; format: cell-based; summary of the method: as §2
[16] = target: T1, Dihydroorotate dehydrogenase (quinone), mitochondrial; assay: Inhibition of DHODH in human HEK293 cells transfected with ISRE-luciferase reporter gene assessed as increase in 60 IU/ml IFN-alpha stimulated MX2 mRNA expression at 80 uM measured after 16 hrs by RT-qPCR analysis relative to control; format: cell-based; summary of the method: as §3
[17] = target: T1, Dihydroorotate dehydrogenase (quinone), mitochondrial; assay: Inhibition of DHODH in human HEK293 cells transfected with ISRE-luciferase reporter gene assessed as increase in 250 IU/ml IFN-alpha stimulated PKR mRNA expression at 80 uM measured after 16 hrs by RT-qPCR analysis relative to control; format: cell-based; summary of the method: as §2
[18] = target: T1, Dihydroorotate dehydrogenase (quinone), mitochondrial; assay: Inhibition of DHODH in human HEK293 cells transfected with ISRE-luciferase reporter gene assessed as increase in 30 IU/ml IFN-alpha stimulated PML mRNA expression at 80 uM measured after 16 hrs by RT-qPCR analysis relative to control; format: cell-based; summary of the method: as §2
[19] = target: T1, Dihydroorotate dehydrogenase (quinone), mitochondrial; assay: Inhibition of DHODH in human HEK293 cells transfected with ISRE-luciferase reporter gene assessed as increase in 125 IU/ml IFN-alpha stimulated PML mRNA expression at 80 uM measured after 16 hrs by RT-qPCR analysis relative to control; format: cell-based; summary of the method: as §2
[20] = target: T1, Dihydroorotate dehydrogenase (quinone), mitochondrial; assay: Inhibition of DHODH in human HEK-293 cells transfected with ISRE-luciferase reporter gene assessed as increase in IFN-alpha mediated cellular response after 24 hrs by luciferase reporter gene assay; conditions: read-out: EC50

Activity [1]: inactive
Activity [2]: Active
fold change (FC) [3]: 69
fold change (FC) [4]: 129
fold change (FC) [5]: 21
fold change (FC) [6]: 163
fold change (FC) [7]: 85
fold change (FC) [8]: 26
fold change (FC) [9]: 165
fold change (FC) [10]: 117
fold change (FC) [11]: 143
fold change (FC) [12]: 6
fold change (FC) [13]: 14
fold change (FC) [14]: 16
fold change (FC) [15]: 7
fold change (FC) [16]: 13
fold change (FC) [17]: 4
fold change (FC) [18]: 3
fold change (FC) [19]: 5
EC50 [20]: 44 µM
SMILES: O=C1OC2(CCCCC2)c2ccn(C3CC3)c(=O)c21
